Test results published in ChEMBL document CHEMBL4680065, “Pharmacophore-based screening of diamidine small molecule inhibitors for protein arginine methyltransferases” (RSC Med Chem, 2021).

Biological target: T1, Histone-lysine N-methyltransferase EHMT2 (Homo sapiens) (UniProt Q96KQ7)
T1 sequence (whole entry): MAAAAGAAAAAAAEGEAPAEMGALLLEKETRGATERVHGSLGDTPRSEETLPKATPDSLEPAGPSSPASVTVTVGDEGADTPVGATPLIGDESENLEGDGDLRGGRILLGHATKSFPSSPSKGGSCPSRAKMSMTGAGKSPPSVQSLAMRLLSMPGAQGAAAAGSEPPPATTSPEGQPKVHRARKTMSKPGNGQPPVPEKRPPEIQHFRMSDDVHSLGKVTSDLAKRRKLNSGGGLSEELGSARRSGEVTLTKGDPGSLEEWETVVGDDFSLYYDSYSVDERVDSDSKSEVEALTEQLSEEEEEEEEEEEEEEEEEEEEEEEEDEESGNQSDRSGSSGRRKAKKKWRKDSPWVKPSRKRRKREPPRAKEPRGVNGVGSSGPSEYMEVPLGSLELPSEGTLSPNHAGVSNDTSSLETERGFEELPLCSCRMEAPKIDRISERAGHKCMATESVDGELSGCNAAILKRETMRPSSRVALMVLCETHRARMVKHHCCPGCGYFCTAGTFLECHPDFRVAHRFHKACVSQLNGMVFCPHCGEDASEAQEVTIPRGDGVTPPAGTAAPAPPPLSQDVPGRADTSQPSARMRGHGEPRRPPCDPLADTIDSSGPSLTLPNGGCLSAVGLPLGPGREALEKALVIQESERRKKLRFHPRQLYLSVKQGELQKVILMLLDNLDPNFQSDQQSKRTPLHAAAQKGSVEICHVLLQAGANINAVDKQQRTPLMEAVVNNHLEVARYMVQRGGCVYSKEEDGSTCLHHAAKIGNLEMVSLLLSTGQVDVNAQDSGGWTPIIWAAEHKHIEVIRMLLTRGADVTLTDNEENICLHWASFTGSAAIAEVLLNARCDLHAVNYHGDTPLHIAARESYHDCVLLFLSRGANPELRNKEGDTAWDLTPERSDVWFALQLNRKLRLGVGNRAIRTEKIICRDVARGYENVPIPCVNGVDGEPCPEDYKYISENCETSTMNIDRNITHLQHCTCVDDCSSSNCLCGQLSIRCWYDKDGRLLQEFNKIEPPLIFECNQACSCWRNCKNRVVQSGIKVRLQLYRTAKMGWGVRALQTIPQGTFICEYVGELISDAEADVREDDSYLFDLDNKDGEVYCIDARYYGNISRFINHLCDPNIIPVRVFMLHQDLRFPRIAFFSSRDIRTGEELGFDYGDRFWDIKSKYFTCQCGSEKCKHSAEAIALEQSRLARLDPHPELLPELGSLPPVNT
Test: Inhibition of recombinant His-tagged human G9a expressed in Escherichia coli BL21 (DE3) assessed as residual activity at 10 uM using biotin-labeled histone H3-20 peptide as substrate incubated for 30 mins in presence of [3H]-SAM cofactor by scintillation proximity assay relative to control
Summary of the method: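 Single-point profiling used 10 μM inhibitor added to the enzyme, [3H]-SAM and substrate mixture. Methylated substrate was quantified by scintillation proximity assay. Reactions were held at initial rate, with yield under 10% and substrate near Km. Enzyme, [3H]-SAM and substrate final levels are given in the supplement.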

Question: For `N=C(N)c1ccc(Nc2ccc(-c3cc4ccc(C(=N)N)cc4[nH]3)cc2)cc1`, which Activity is on record?
Answer: 10.5%
